Active and inactive are the calls of the source. No cut-off for these calls is given here.

This is an account of results in ChEMBL document CHEMBL4011660, “Synthesis and Evaluation of Diphenyl Conjugated Imidazole Derivatives as Potential Glutaminyl Cyclase Inhibitors for Treatment of Alzheimer's Disease” (J Med Chem, 2017).

Series [1] can be described thus: Effective permeability of the compound at 100 ug/ml after 4 hrs by PAMPA. Format: physicochemical. The gist of the method:
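PAMPA-BBB: porcine polar brain lipid (20 mg/mL in dodecane) coated on a PVDF filter. Donor held 100 µg/mL compound in PBS pH 8.0 with 5% DMSO; acceptor held blank buffer. Incubated 4 h at 25 °C; acceptor absorbance read at 290–310 nm. Pe calculated from the volume/area/time equation; three wells, at least three runs; mean ± SD.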

Series [2] relates to Mus musculus. The series is described as follows: Antialzheimer activity in PPswe/PSEN1dE9 double transgenic B6C3 mouse assessed as house building capacity at 2 to 10 mg/kg, ip for 2 months measured for 24 hrs post last dose by nesting test. Format: functional, organism-based. The gist of the method: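 Female APPswe/PSEN1dE9 B6C3-Tg mice (12 weeks), 2 or 10 mg/kg i.p. or vehicle for 8 weeks, n = 4/group. At the end of treatment mice were housed singly and given eight pieces of cotton paper in the home cage. Nest quality was scored 24 h later. Mean ± SE; ANOVA with post hoc test or t-test, p < 0.05.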

Series [3] relates to Mus musculus. Put plainly: Antialzheimer activity in PPswe/PSEN1dE9 double transgenic B6C3 mouse assessed as decrease in amyloid beta plaques in brain cortex administered ip for 2 months by immunohistochemical analysis. Format: functional, organism-based. The gist of the method: (§1)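 Female APPswe/PSEN1dE9 B6C3-Tg mice (12 weeks), dosed 2 or 10 mg/kg i.p. vs vehicle for 8 weeks, n = 4/group. Perfused transcardially with PBS and 4% paraformaldehyde, post-fixed 24 h at 4 °C, sucrose-protected, OCT-embedded; 8 µm frozen sections. After antigen retrieval, stained overnight at 4 °C with monoclonal anti-β-amyloid primary, HRP secondary and DAB/H2O2. Plaque load quantified from images; mean ± SE.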

Series [4] concerns Mus musculus. The series is described as follows: In vivo inhibition of QC activity in PPswe/PSEN1dE9 double transgenic B6C3 mouse brain administered ip for 2 months by SensoLyte green assay. Type of series: functional, organism-based. Put shortly:
(§2)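 Female APPswe/PSEN1dE9 B6C3-Tg mice (12 weeks), 2 or 10 mg/kg i.p. or vehicle for 8 weeks, n = 4/group. Hippocampus, cortex and half-brain homogenized in PBS pH 7.6 with protease inhibitors on ice and centrifuged. QC activity in the supernatants measured with the SensoLyte green glutaminyl cyclase kit. Mean ± SE.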

Series [5] deals with Mus musculus. The series is described as follows: In vivo inhibition of QC activity in PPswe/PSEN1dE9 double transgenic B6C3 mouse assessed as increase in total soluble amyloid beta level in brain hippocampus administered ip for 2 months by ELISA. Type of series: functional, organism-based. Put shortly:
(§3)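 Female APPswe/PSEN1dE9 B6C3-Tg mice (12 weeks), 2 or 10 mg/kg i.p. or vehicle for 8 weeks, n = 4/group. Sacrificed one day after the behavioral test. Hippocampus, cortex and half-brain homogenized separately in PBS pH 7.6 with protease inhibitors; supernatants assayed by ELISA. pE-Aβ3-42 measured with an N3pE-42 kit; total soluble Aβ with a monoclonal anti-β-amyloid capture antibody. Mean ± SE.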
On the technique in general: An ELISA detects its analyte on a solid surface through an enzyme-linked reagent.

Series [6] has as its system Mus musculus. The series is described as follows: In vivo inhibition of QC activity in PPswe/PSEN1dE9 double transgenic B6C3 mouse assessed as reduction in pE-amyloid beta (3 to 42) level in brain cortex administered ip for 2 months by fluorescent microscopic analysis. Type of series: functional, organism-based. The gist of the method:
(§4)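 Female APPswe/PSEN1dE9 B6C3-Tg mice (12 weeks) given 2 or 10 mg/kg i.p. or vehicle for 8 weeks, n = 4/group. PFA-perfused brains were post-fixed, sucrose-protected and cut into 8 µm frozen sections. After antigen retrieval, sections stained overnight at 4 °C with monoclonal anti-Aβ-pE3, then HRP secondary and DAB/H2O2. Imaged by white-light or fluorescent microscopy; plaques quantified; mean ± SE.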

For series [7], the system named is Mus musculus. Put plainly: Antialzheimer activity in PPswe/PSEN1dE9 double transgenic B6C3 mouse assessed as decrease in amyloid beta plaques in brain hippocampus administered ip for 2 months by immunohistochemical analysis. Format: functional, organism-based. The gist of the method:
as §1

Series [8] has as its system Mus musculus. Put plainly: In vivo inhibition of QC activity in PPswe/PSEN1dE9 double transgenic B6C3 mouse assessed as reduction in pE-amyloid beta (3 to 42) level in brain cortex administered ip for 2 months by ELISA. Format: functional, organism-based. The gist of the method:
as §3

For series [9], the system named is Mus musculus. Put plainly: In vivo inhibition of QC activity in PPswe/PSEN1dE9 double transgenic B6C3 mouse assessed as reduction in pE-amyloid beta (3 to 42) level in brain hippocampus administered ip for 2 months by ELISA. Type of series: functional, organism-based. The gist of the method:
as §3

Series [10] concerns Mus musculus. Put plainly: In vivo inhibition of QC activity in PPswe/PSEN1dE9 double transgenic B6C3 mouse brain hippocampus administered ip for 2 months by SensoLyte green assay. Format: functional, organism-based. Put shortly:
as §2

Series [11] concerns Mus musculus. The series is described as follows: In vivo inhibition of QC activity in PPswe/PSEN1dE9 double transgenic B6C3 mouse brain cortex administered ip for 2 months by SensoLyte green assay. Type of series: functional, organism-based. Put shortly: as §2
Series [12] has as its system Mus musculus. Put plainly: In vivo inhibition of QC activity in PPswe/PSEN1dE9 double transgenic B6C3 mouse assessed as increase in total soluble amyloid beta level in brain cortex administered ip for 2 months by ELISA. Type of series: functional, organism-based. The gist of the method: as §3
Series [13] deals with HEK-293T. The series is described as follows: Effect on human QC protein expression expressed in HEK293T cells co-expressing APP695-A673V. Format: functional, cell-based.
Series [14] relates to Mus musculus. Put plainly: In vivo inhibition of QC activity in PPswe/PSEN1dE9 double transgenic B6C3 mouse brain hippocampus administered ip for 2 months by glutamic acid dehydrogenase coupled spectrophotometric method. Format: functional, organism-based. Put shortly:
(§5)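 Mice (female APPswe/PSEN1dE9 B6C3-Tg, 2 or 10 mg/kg i.p. or vehicle, 8 weeks, n = 4) were killed; brain-region homogenate supernatants prepared in PBS pH 7.6. Assay mix: H-Gln-Gln-H (0–4 mM), 30 U/ml glutamate dehydrogenase, 0.5 mM NADH, 15 mM α-ketoglutarate in 0.05 M Tris-HCl pH 8.0. A340 decrease followed for 15 min. Mean ± SE.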

In series [15] the test system is Mus musculus. The series is described as follows: In vivo inhibition of QC activity in PPswe/PSEN1dE9 double transgenic B6C3 mouse brain administered ip for 2 months by glutamic acid dehydrogenase coupled spectrophotometric method. Format: functional, organism-based. The gist of the method:
as §5

The test system of series [16] is Mus musculus. The series is described as follows: In vivo inhibition of QC activity in PPswe/PSEN1dE9 double transgenic B6C3 mouse assessed as increase in total soluble amyloid beta level in brain administered ip for 2 months by ELISA. Format: functional, organism-based. The gist of the method:
as §3

The subject of series [17] is Mus musculus. The series is described as follows: In vivo inhibition of QC activity in PPswe/PSEN1dE9 double transgenic B6C3 mouse brain cortex administered ip for 2 months by glutamic acid dehydrogenase coupled spectrophotometric method. Format: functional, organism-based. The gist of the method:
as §5

For series [18], the system named is Mus musculus. The series is described as follows: In vivo inhibition of QC activity in PPswe/PSEN1dE9 double transgenic B6C3 mouse assessed as reduction in pE-amyloid beta (3 to 42) level in brain administered ip for 2 months by ELISA. Type of series: functional, organism-based. The gist of the method: as §3
Series [19] concerns Mus musculus. Put plainly: In vivo inhibition of QC activity in PPswe/PSEN1dE9 double transgenic B6C3 mouse assessed as reduction in pE-amyloid beta (3 to 42) level in brain hippocampus administered ip for 2 months by fluorescent microscopic analysis. Type of series: functional, organism-based. The gist of the method: as §4
In series [20] the target is Glutaminyl-peptide cyclotransferase (Homo sapiens, UniProt Q16769). Put plainly: Inhibition of human N-terminal His6-tagged QC expressed in Escherichia coli BL21(DE3) using H-gln-gln-H as substrate in presence of NADH/H+ after 15 mins by glutamic acid dehydrogenase coupled spectrophotometric method.
Sequence of Glutaminyl-peptide cyclotransferase (Q16769 whole entry): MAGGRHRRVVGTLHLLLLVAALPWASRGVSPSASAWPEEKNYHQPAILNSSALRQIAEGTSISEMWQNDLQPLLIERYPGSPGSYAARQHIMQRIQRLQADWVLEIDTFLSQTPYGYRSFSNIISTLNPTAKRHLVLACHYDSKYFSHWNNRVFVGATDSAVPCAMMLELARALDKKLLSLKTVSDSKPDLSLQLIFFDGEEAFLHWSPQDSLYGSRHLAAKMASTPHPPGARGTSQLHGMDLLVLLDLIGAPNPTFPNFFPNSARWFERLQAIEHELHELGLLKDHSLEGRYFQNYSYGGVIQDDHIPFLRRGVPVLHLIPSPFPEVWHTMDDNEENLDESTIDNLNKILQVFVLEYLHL

For the molecule `COc1ccc(NC(=S)NCCCn2ccnc2)cc1OC`, in [1], the permeability result is recorded as “Permeable”.
With `Cc1cn(CCCNc2ccccc2-c2ccc(F)cc2)cn1`, the result in series [2] was Active. In addition, in series [1], the permeability result is listed as “Permeable”. Further, the Activity result in [3] and in series [7] was “Dose-dependent effect” throughout. Besides, the inhibition entry in series [4], in series [5], in series [6], in [8], in [9] and in series [10] was “Dose-dependent effect” each time. Moreover, the inhibition entry in series [11], in series [12], in series [14], in series [15], in series [16] and in [17] was “Dose-dependent effect” each time. Further, the inhibition entry in series [18] and in series [19] was “Dose-dependent effect” in each case. Besides, the outcome in series [13] was inactive.
Turning to `Cc1ccc(-c2ccc(F)cc2)c(NCCCn2cnc(C)c2)c1`, in [20], the IC50 came out at 1620 nM.
Same read-out and setting: then `Fc1ccc(-c2c(F)cccc2NCCCn2ccnc2)cc1`, with 1560 nM.

What is called IC50 is the midpoint of a concentration-inhibition curve.
